The record followed here is ChEMBL document CHEMBL3627646, “Synthesis and biological activity of amino acid derivatives of avarone and its model compound” (Bioorg Med Chem, 2015).

As a reminder, the MIC is the least concentration at which growth counts as inhibited. Low values mean inhibition by little substance, high ones a need for much substance. In general, IC50 refers to the concentration needed to halve the response being measured. Broadly, the LC50 is the concentration that kills 50% of the test population.

Molecules are shown by their SMILES. In brackets after ≈: the same amount, converted by molar mass.

One series relates to Bacillus subtilis. The experiment in a line: Antibacterial activity against Bacillus subtilis ATCC 6633 after 24 hrs by microbroth double dilution method. It is filed as functional. Conditions: ATCC 6633, 24 h. A digest of the protocol: (§1)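 Microbroth double dilution in Mueller Hinton broth; compound stock 10 mg/mL in DMSO serially halved across rows. Wells inoculated with 10 μL culture at 10^6 cells/mL, incubated 37 °C for 24 h. Amikacin row as positive control, DMSO row as negative control. MIC taken as lowest concentration inhibiting bacterial growth.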
In general terms: In broth dilution the organism is exposed to a series of concentrations in liquid medium.
Turning to `CC1=CCC[C@H]2[C@](C)(CC3=CC(=O)C(N4CCC[C@H]4C(=O)O)=CC3=O)[C@@H](C)CC[C@]12C`, the lowest concentration to inhibit growth (MIC) was 183 µM (≈ 77.9 µg/mL).

Another series relates to Micrococcus luteus. The experiment in a line: Antibacterial activity against Micrococcus luteus ATCC 4698 after 24 hrs by microbroth double dilution method. Type of series: functional. Conditions: ATCC 4698, 24 h. A digest of the protocol: as §1
With `CC1=CCC[C@H]2[C@](C)(CC3=CC(=O)C(N4CCC[C@H]4C(=O)O)=CC3=O)[C@@H](C)CC[C@]12C`, 91.5 µM (≈ 39 µg/mL) was the least that counted as inhibitory (MIC).

In the next series the test system is HeLa. The experiment in a line: Cytotoxicity against human HeLa cells assessed as cell survival after 72 hrs by MTT assay. Type of series: functional, cell-based.
Settings: not given
In short, it runs like this:
(§2)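 Cells seeded (HeLa 2000, MDA-MB-453 3000, others 5000 per well), treated 24 h later (K562 after 2 h). Five double-diluted final concentrations, 200–12.5 μM, from 10 mM DMSO stocks, in RPMI-1640 with 10% FBS, pH 7.2, 72 h. MTT 4 h at 37 °C, SDS added, A570 read next day. Survival relative to medium control; IC50 from survival curves; triplicate; cisplatin positive control.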
For orientation: Formazan colour is commonly taken as a measure of viable cells.
With `CC1=CCC[C@H]2[C@](C)(CC3=CC(=O)C(N4CCC[C@H]4C(=O)O)=CC3=O)[C@@H](C)CC[C@]12C`, the IC50 came out at 36.2 µM.

In another series the test system is Clostridium sporogenes. Put plainly: Antibacterial activity against Clostridium sporogenes ATCC 19404 after 24 hrs by microbroth double dilution method. Type of series: functional. The settings on record: ATCC 19404, 24 h. In short, it runs like this:
as §1
`CC1=CCC[C@H]2[C@](C)(CC3=CC(=O)C(N4CCC[C@H]4C(=O)O)=CC3=O)[C@@H](C)CC[C@]12C`: the lowest concentration to inhibit growth (MIC) was 369 µM (≈ 157 µg/mL).

The test system of a further series is Escherichia coli. The experiment in a line: Antibacterial activity against Escherichia coli ATCC 25922 after 24 hrs by microbroth double dilution method. Type of series: functional. The settings on record: ATCC 25922, 24 h. In short, it runs like this:
as §1
`CC1=CCC[C@H]2[C@](C)(CC3=CC(=O)C(N4CCC[C@H]4C(=O)O)=CC3=O)[C@@H](C)CC[C@]12C` registered an MIC of 91.5 µM (≈ 39 µg/mL).

The next series relates to Proteus hauseri. Put plainly: Antibacterial activity against Proteus hauseri ATCC 13315 after 24 hrs by microbroth double dilution method. It is filed as functional. The settings on record: ATCC 13315, 24 h. A digest of the protocol:
as §1
In turn, `CC1=CCC[C@H]2[C@](C)(CC3=CC(=O)C(N4CCC[C@H]4C(=O)O)=CC3=O)[C@@H](C)CC[C@]12C` had an MIC of 183 µM (≈ 77.9 µg/mL).

In a further series the test system is Salmonella enterica. The experiment in a line: Antibacterial activity against Salmonella enterica ATCC 13076 after 24 hrs by microbroth double dilution method. It is filed as functional. Conditions: ATCC 13076, 24 h. In short, it runs like this: as §1
On to `CC1=CCC[C@H]2[C@](C)(CC3=CC(=O)C(N4CCC[C@H]4C(=O)O)=CC3=O)[C@@H](C)CC[C@]12C`, for which the minimum inhibitory concentration (MIC) was 183 µM (≈ 77.9 µg/mL).

The test system of the next series is MRC5. Put plainly: Cytotoxicity against human MRC5 cells assessed as cell survival after 72 hrs by MTT assay. Type of series: cell-based. Conditions: MRC5, 72 h. In short, it runs like this:
as §2
In the case of `CC1=CCC[C@H]2[C@](C)(CC3=CC(=O)C(N4CCC[C@H]4C(=O)O)=CC3=O)[C@@H](C)CC[C@]12C`, the IC50 was 96 µM.

The subject of another series is K562. Put plainly: Cytotoxicity against human K562 cells assessed as cell survival after 72 hrs by MTT assay. It is filed as functional, cell-based. Conditions: K562, 72 h. A digest of the protocol: as §2
Consider `CC1=CCC[C@H]2[C@](C)(CC3=CC(=O)C(N4CCC[C@H]4C(=O)O)=CC3=O)[C@@H](C)CC[C@]12C`, for which the IC50 stood at 35.4 µM.

A further series has as its system A549. The experiment in a line: Cytotoxicity against human A549 cells assessed as cell survival after 72 hrs by MTT assay. The settings on record: A549, 72 h. Type of series: functional, cell-based. In short, it runs like this: as §2
As to `CC1=CCC[C@H]2[C@](C)(CC3=CC(=O)C(N4CCC[C@H]4C(=O)O)=CC3=O)[C@@H](C)CC[C@]12C`, the IC50 is 49.2 µM.

A further series relates to Staphylococcus aureus. Put plainly: Antibacterial activity against Staphylococcus aureus ATCC 6538 after 24 hrs by microbroth double dilution method. Type of series: functional. Conditions: ATCC 6538, 24 h. In short, it runs like this: as §1
`CC1=CCC[C@H]2[C@](C)(CC3=CC(=O)C(N4CCC[C@H]4C(=O)O)=CC3=O)[C@@H](C)CC[C@]12C` registered an MIC of 91.5 µM (≈ 39 µg/mL).

The next series concerns Kocuria rhizophila. The experiment in a line: Antibacterial activity against Kocuria rhizophila ATCC 9341 after 24 hrs by microbroth double dilution method. Type of series: functional. Conditions: ATCC 9341, 24 h. A digest of the protocol: as §1
On to `CC1=CCC[C@H]2[C@](C)(CC3=CC(=O)C(N4CCC[C@H]4C(=O)O)=CC3=O)[C@@H](C)CC[C@]12C`, for which it took 735 µM (≈ 313 µg/mL) to inhibit growth (MIC).

For another series, the system named is Aspergillus brasiliensis. The experiment in a line: Antifungal activity against Aspergillus brasiliensis ATCC 16404 after 24 hrs by microbroth double dilution method. Conditions: ATCC 16404, 24 h. Type of series: functional.
Consider `CC1=CCC[C@H]2[C@](C)(CC3=CC(=O)C(N4CCC[C@H]4C(=O)O)=CC3=O)[C@@H](C)CC[C@]12C`, for which the MIC turned out to be 735 µM (≈ 313 µg/mL).

Another series relates to Micrococcus flavus. Put plainly: Antibacterial activity against Micrococcus flavus ATCC 10240 after 24 hrs by microbroth double dilution method. It is filed as functional. The settings on record: ATCC 10240, 24 h. A digest of the protocol: as §1
`CC1=CCC[C@H]2[C@](C)(CC3=CC(=O)C(N4CCC[C@H]4C(=O)O)=CC3=O)[C@@H](C)CC[C@]12C` returned an MIC of 183 µM (≈ 77.9 µg/mL).

In a further series the test system is Saccharomyces cerevisiae. Put plainly: Antifungal activity against Saccharomyces cerevisiae ATCC 9763 after 24 hrs by microbroth double dilution method. The settings on record: ATCC 9763, 24 h. Type of series: functional.
In turn, `CC1=CCC[C@H]2[C@](C)(CC3=CC(=O)C(N4CCC[C@H]4C(=O)O)=CC3=O)[C@@H](C)CC[C@]12C` showed an MIC of 45.8 µM (≈ 19.5 µg/mL).

A further series concerns Pseudomonas aeruginosa. Put plainly: Antibacterial activity against Pseudomonas aeruginosa ATCC 9027 after 24 hrs by microbroth double dilution method. It is filed as functional. Conditions: ATCC 9027, 24 h. In short, it runs like this: as §1
In turn, `CC1=CCC[C@H]2[C@](C)(CC3=CC(=O)C(N4CCC[C@H]4C(=O)O)=CC3=O)[C@@H](C)CC[C@]12C` showed an MIC of 183 µM (≈ 77.9 µg/mL).

The test system of the next series is Artemia salina. The experiment in a line: Cytotoxicity in Brine shrimp assessed as nauplii mortality after 24 hrs. Type of series: organism-based. The settings on record: in vivo. In short, it runs like this:
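Artemia salina eggs hatched in aerated tap water with dried yeast at 18–20 °C under illumination for 48 h, and freshly hatched nauplii were used. Compounds in DMSO (0.01–1 mg) were added to 950 µL artificial seawater containing 10–20 nauplii, with 5% final DMSO. After 24 h under illumination at room temperature, dead and surviving nauplii were counted and statistically analysed.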
Turning to `CC1=CCC[C@H]2[C@](C)(CC3=CC(=O)C(N4CCC[C@H]4C(=O)O)=CC3=O)[C@@H](C)CC[C@]12C`, the LC50 stood at 706.6 ppm.

Tested on in a further series: not listed separately
Put plainly: Cytotoxicity against human Fem-X cells assessed as cell survival after 72 hrs by MTT assay. Type of series: functional, cell-based.
Settings: not given
A digest of the protocol: as §2
For `CC1=CCC[C@H]2[C@](C)(CC3=CC(=O)C(N4CCC[C@H]4C(=O)O)=CC3=O)[C@@H](C)CC[C@]12C`, the IC50 was determined as 39.6 µM.

Another series has as its system MDA-MB-453. Put plainly: Cytotoxicity against human MDA-MB-453 cells assessed as cell survival after 72 hrs by MTT assay. Type of series: functional, cell-based. Conditions: MDA-MB-453, 72 h. In short, it runs like this:
as §2
As for `CC1=CCC[C@H]2[C@](C)(CC3=CC(=O)C(N4CCC[C@H]4C(=O)O)=CC3=O)[C@@H](C)CC[C@]12C`, the IC50 turned out to be 60.6 µM.

For a further series, the system named is Candida albicans. Put plainly: Antifungal activity against Candida albicans ATCC 10231 after 24 hrs by microbroth double dilution method. It is filed as functional. Conditions: ATCC 10231, 24 h.
`CC1=CCC[C@H]2[C@](C)(CC3=CC(=O)C(N4CCC[C@H]4C(=O)O)=CC3=O)[C@@H](C)CC[C@]12C` gave an MIC of 23 µM (≈ 9.79 µg/mL).
